# Values without a mark were called inactive. Inconclusive results are not listed. Calls of active or inactive are those of the source.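 How the source made its calls, unless noted: active means viability at or below 27.92% in each of two runs, the all-compound median minus 4 SD; inconclusive means no clear call, values can overlap the other calls; inactive means the rest.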
# Columns and labels:
# [1] = S. cerevisiae growth inhibition in permissive medium (OD615), pilot counter-assay for S. cerevisiae lifespan shortening project, permissive growth control (AID 705;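 active means growth inhibition above 25% in both replicates, a cutoff set 3 SD above the mean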); details: OD615, 24 h, at 10 µM, active compounds read high
# Summary of the method: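 Material: engineered DeaD yeast; compound dosing: one dose 10 µM, DMSO 0.25% final; measure: yeast growth inhibition indicated by reduced 24 h OD615; detection: OD615 turbidity read; incubation: cells pre-grown 4 h, then 24 h compound exposure, 30 °C humidified; medium: permissive synthetic complete medium with raffinose and galactose carbon sources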
# [2] = S. cerevisiae growth inhibition in restrictive medium, OD615, pilot screen, restrictive growth control, yeast lifespan reduction project (AID 706;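 active means growth inhibition above a set limit, 3 SD over mean compound inhibition, in both replicates, cut at about 43% in these data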;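 further: modified DeaD lifespan yeast strain shifted to restrictive glucose medium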); details: OD615, 48 h, at 10 µM, active compounds read high
# Summary of the method: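 material = engineered S. cerevisiae DeaD strain | medium = glucose-based CSMM-D restrictive medium | times = 4 h pre-incubation, 48 h exposure at 30 °C | technique = OD615 absorbance reading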
# [3] = doxorubicin toxicity protection in MRP-1 cells – H69AR cells, CellTiter-Glo, duplicate, MRP-1 activator project, pilot screen (AID 807;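 active means viability increase at or above a cutoff of the median across tested compounds plus 3 SD, cut at about 8.5% in these data, passing the limit was not always enough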;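 further: compound pretreatment 18-22 h then 72 h combined with doxorubicin; 0% = doxorubicin alone and 100% = vehicle without doxorubicin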); details: H69AR viability with doxorubicin, CellTiter-Glo luminescence; at 10 µM; active compounds read high
# [4] = viability of HCT116 without oncogenic beta-catenin – human colon tumor cells, pilot screen (AID 823;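 active means cell viability at or below a set limit in both duplicate runs, the limit being the all-compound median minus 4 SD, cut at about 23% in these data, passing the limit was not always enough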;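 further: 0% = wells killed by 20 µM Hyamine and 100% = untreated DMSO cell wells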); details: HCT116 beta-catenin knockout viability, CellTiter-Glo, 60 h; at 10 µM; active compounds read low
# [5] = viability of PTEN-null HCT116 cells – cell-based, HCT116 clonal line, CellTiter-Glo, pilot screen (AID 824); details: HCT116 PTEN-deleted viability, 60 h, at 10 µM, active compounds read low;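 further: 0% = 20 µM Hyamine control and 100% = vehicle cell control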
# [6] = RAM pathway blockade in budding yeast – dse1pr::URA3 reporter, 5-FOA selection, pilot screen (AID 869;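 active means inhibition over a set limit, the all-compound mean plus 3 SD, in both replicate runs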;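 further: 0% = DMSO wells with no growth and 100% = 10 µM 1-NA-PP1 with full growth; RAM network block rescues cells from 5-FOA so hits raise OD615 growth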); details: S. cerevisiae dse1pr::URA3 5-FOA growth, OD615, 2 d; at 10 µM; active compounds read high; strain carries analog-sensitive mutant Cbk1 kinase
# [7] = RAM signaling pathway blockade in yeast – S. cerevisiae, Pdr1DBD-CYC8 efflux-inhibited sensitized strain, primary screen (AID 1298;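 active means RAM network inhibition above 8.4% in each of two replicates, 3 SD over the compound average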;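 further: 0% = DMSO untreated cells without growth and 100% = 10 µM 1-NA-PP1 full growth; higher means more yeast growth rescued from 5-FOA killing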); details: S. cerevisiae cbk1-as DSE1-URA3 strain, 5-FOA growth OD615, 2 d; at 50 µM; active compounds read high
Compound,growth inhibition [1] [%],growth inhibition [2] [%],viability increase [3] [%],viability [4],viability [5],inhibition [6] [%],RAM network inhibition [7] [%]
CCN(c1cccc(C)c1)c1ncnc2nc[nH]c12,-4.6,15.6,-3.73,103%,95.9%,0.95,0.64
O=C(CSc1ncnc2nc[nH]c12)N1CCOCC1,-15.7,-14.4,-0.96,86%,102%,-0.435,2.34
CCn1cc(C(=O)NCCCN2CC(C)CC(C)C2)c(=O)c2cc(S(=O)(=O)N(C)C)ccc21 (configuration not stated),-10.3,-19.1,-2.78,96%,98.7%,0.88,-0.73
CC(=O)c1ccc(OCC(C)C)c(CC(C(N)=O)C(N)=O)c1,1.42,-5.6,-1.7,108%,96.1%,1.66,-0.2
c1ccc(N(c2ccccc2)c2nc(N3CCOCC3)nc(N3CCOCC3)n2)cc1,4.5,-1.27,-3.09,92.2%,89.9%,4.5,3.75
CCOC(=O)C1CCCN(C(=O)c2cn(CC(C)C)c(=O)c3cc(OC)c(OC)cc23)C1 (configuration not stated),-8.41,-15.7,-3.43,97%,95%,0.555,0.93
Cc1csc(=NC(=O)c2ccccc2)n1Cc1ccco1,-16.8,-36,-2.24,87.9%,89.9%,1.38,3.14
O=C(Cn1ncc2c(=O)oc3ccccc3c21)N(Cc1ccco1)C1CCCCC1,-4.29,-1.01,-4.59,92.5%,94.6%,2.71,5.12
COc1ccc(NC(=O)CSc2nnc(-c3ccc(C)cc3)n2N)cc1,-3.98,-4.99,0.54,100%,92.8%,1.1,2.69
Cc1onc(-c2ccccc2Cl)c1C(=O)N1CCCCC1C(=O)O (configuration not stated),0.56,-2.38,-1.22,96.6%,98.6%,0.055,4.06
O=C(Nc1nccs1)c1ccc(S(=O)(=O)N2CCCCC2)cc1,-9.01,-1.44,0.89,94%,90%,1.73,5.88
O=S(=O)(c1cccs1)N1CCCc2ccccc21,-13.1,-18.4,-2.75,83.5%,83.8%,1.71,3.38
CCOC(=O)c1ccc(N2C(=O)CC(SCC(N)C(=O)OCC)C2=O)cc1 (configuration not stated),-4.09,-7.37,-2.49,102%,85.6%,1.47,3.7
O=C(NCCN1CCN(c2ccccc2F)CC1)C1CCCN(S(=O)(=O)c2cnc[nH]2)C1 (configuration not stated),5.84,3.21,-1.19,104%,98%,2.38,0.68
CCOc1ccccc1N1C(=O)CC(N(O)c2ccccc2)C1=O (configuration not stated),-13.4,-4.14,-5.35,106%,96.3%,0.17,12.8
CCOC(=O)C1CCN(C(=O)C2CCN(S(=O)(=O)c3cccc4cccnc34)CC2)CC1,4.06,3.42,-1.75,102%,97.6%,0.585,1.1
O=C(CSc1nc2c(cnn2-c2ccc(F)cc2)c(=O)[nH]1)N1CCCc2ccccc21,-2.67,-5.17,-3.32,87.2%,83%,1.2,4.44
COc1ccccc1C(=O)Nc1nnc(-c2ccc3c(c2)CCCC3)o1,-10.5,7.12,-0.59,90.2%,85.1%,0.08,-0.58

Compound,growth inhibition [1] [%],growth inhibition [2] [%],viability increase [3] [%],viability [4],viability [5],inhibition [6] [%],RAM network inhibition [7] [%]
Cn1c(=O)c2c(SCC(=O)c3ccccc3)nc(C3CC3)nc2n(C)c1=O,13.4,7.46,-2.05,76.8%,77.8%,1.17,-1.03
CCOc1ccccc1C1C(C(=O)Nc2ccccc2OC)=C(C)Nc2nc(CCCO)nn21 (configuration not stated),-20.1,-8.73,-3.55,89.5%,88%,1.01,4.4
Cc1cc(C)nc(SCC(=O)NCc2ccco2)n1,3.65,6.47,-5.58,70.6%,78.4%,-0.38,2.1
CCOC(=O)C1CCN(C(=O)CS(=O)Cc2nc(-c3ccc(C)cc3)oc2C)CC1 (configuration not stated),1.66,22.5,-3.68,86.3%,84.6%,0.32,7.5
CCCCCn1c(=O)[nH]c2cc(C(=O)O)ccc2c1=O,-13.9,-12.1,-1.3,102%,90.7%,1.91,2.2
COc1cc(OC)nc(NC(=O)C(C)C)n1,-1.12,6.71,-0.57,104%,97.3%,1.01,4.06
Cc1[nH]n2c(=O)c3c(nc2c1-c1ccc(Cl)cc1)CCC3,-14.1,-8.77,-2.32,22.5% (active),26.8% (active),1.88,6.65
Cc1cc(C)c(C#N)c(Oc2ccc(O)cc2)n1,-14.7,-10.3,-2.42,98.7%,90.9%,2.56,2.67
CCCC(=O)C1=C(SCC)CC(C)(C)C(C(=O)OC)C1=O (configuration not stated),-14.4,-21.5,-2.57,86.5%,91.8%,-0.035,3.4
CCOC(=O)c1sc(NC(=O)C2CC2)cc1C,-9.29,-0.985,0.54,99.5%,89.4%,2.37,0.98
CCCCN(CC)CCNC(=O)Cn1cnc2sc(C)c(S(=O)(=O)N3CCOCC3)c2c1=O,-7.83,0.72,-0.05,99.5%,98.4%,2.3,0.78
Cc1cc(C)n(C(=O)c2ccc(NC(=O)C3CC3)cc2)n1,-8.57,-4.89,1.99,102%,91.3%,1.58,5.67
O=C(OCN1C(=O)c2ccccc2C1=O)c1cccs1,-2.01,-11.2,-0.64,94.7%,96.5%,1.2,1.51
O=S(=O)(c1ccc(-c2cn3ccccc3n2)cc1)N1CCOCC1,1.49,-12.4,-3.55,86.7%,97.3%,1.14,3.9
CCCCN(C)C(=O)c1ccc2c(c1)N(CC)C(=O)c1ccccc1S2(=O)=O,-2.31,3.19,-1.45,87.8%,91.2%,1.74,4.11
CCOC(=O)c1ccc(NCn2c(=O)oc3ccccc32)cc1,-8.51,-15.7,-4.09,88.5%,87.6%,-0.385,-0.1
O=C(Nc1ccccc1)c1ccccc1O,1.28,13.7,-1.14,92.2%,83.2%,-0.42,-1.46
O=C(O)Cn1ncc2c1-c1ccoc1CC2,-0.31,2.4,-0.14,106%,96.6%,2.17,0.47

# From PubChem BioAssay
